From PubChem BioAssay
MT1-MMP txn act – MT1-MMP promoter reporter activation – cell-based, luciferase luminescence, primary screen; HT1080 MT1-MMP promoter luciferase reporter, overnight; hits give high values; activation factor at 10 µM; 0.16% of 86,000 active;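 active = activation factor of at least 2 for MT1-MMP transcription at 10 µM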
M1 ag – M1 muscarinic receptor agonists, primary screen, CHO-M1 cells, Fluo-4 calcium, agonist mode | Muscarinic acetylcholine receptor M1 | Fluo-4 calcium fluorescence; hits give high values | B-score at 10 µM | 3% of 64,000 active | AID 626, 2007;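 active = fluorescence rise, raw or as B-score row- and column-corrected plate score, outside the 99.7% band of its plate's samples, either direction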
M1 antagonist – antagonists of rat M1 muscarinic receptor | 3.4% of 64,000 active | B-score at 10 µM | Muscarinic acetylcholine receptor M1 (Rattus norvegicus), P08482 | CHO-M1 cells, Fluo-4 calcium, ACh EC80 antagonist mode; hits give low values | AID 628, 2007;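 active = calcium fluorescence response, raw or row-and-column corrected B-score, differing from the plate sample mean either way at a set confidence level, mostly lower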
RORa activator – activators of orphan receptor RORA, primary screen, cell-based, luminescence | Nuclear receptor ROR-alpha (Homo sapiens), P35398 | CHO-K1 Gal4-RORA LBD luciferase reporter; percent increase over mock-subtracted basal signal | activation, % at 10 µM | 1.5% of 65,000 active | AID 560, 2006;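 active = activation above the mean of all tested compounds plus 3 SD, cut at about 49% in these data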;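 note: 0% = DMSO-treated RORA cells and 100% = added signal equal to DMSO minus mock-transfected cells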
SF-1 act – activators of human SF-1, primary screen, cell-based, CHO-K1, Gal4-SF-1 LBD, luciferase luminescence. activation, % at 10 µM. CHO-K1 Gal4-SF-1 LBD luciferase reporter; % increase over DMSO SF-1-specific signal. 1.9% of 65,000 active;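 active = activation above the mean activation of all tested compounds plus 3 SD, cut at about 50% in these data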
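Test system: CHO-K1 cells with Gal4–hSF-1 LBD chimera plus Gal4-driven luciferase; Input: 4,000 cells/well; Compound: 10 µM only; Times: 20 h compound treatment, 37 °C; Measured by: steady-glow luciferase luminescence, read after 15 min reagent incubation; Measure: percent activation versus DMSO; Control set: DMSO and mock-transfected background; Replicates: one test per compound.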
M1 agonist conf – rat M1 muscarinic receptor agonists, confirmation, CHO-M1 cells, Fluo-4 calcium, duplicate retest. fluorescence change (max-min) at 10 µM. 19% of 1,700 active. Fluo-4 calcium fluorescence, agonist mode; actives lie on both sides. AID 1488, 2009. shares compounds with M1 ag;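 active = fluorescence change differs from the solvent-only DMSO control mean at a set confidence level in both duplicate runs; inconclusive = differs from solvent-only control mean in just one of two runs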;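 note: an EC20 dose of acetylcholine follows compound addition during the same imaging run; raw fluorescence intensity difference in instrument units with no normalization to controls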
M4 agonist ctr – agonist activity at rat M4 receptor, confirmation, counter-screen for M1 allosteric modulator project, cell-based, agonist mode | shares compounds with M1 ag | CHO M4/Gqi5 cells, Fluo-4 calcium fluorescence; actives lie on both sides | fluorescence change (max-min) at 10 µM | 9% of 1,700 active;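 active = fluorescence change differing from the plate's solvent-only control wells at 99.7% confidence in both duplicates, whether higher or lower; inconclusive = differs from solvent controls in only one of two duplicates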
Target sequence (P08485 whole entry, looked up): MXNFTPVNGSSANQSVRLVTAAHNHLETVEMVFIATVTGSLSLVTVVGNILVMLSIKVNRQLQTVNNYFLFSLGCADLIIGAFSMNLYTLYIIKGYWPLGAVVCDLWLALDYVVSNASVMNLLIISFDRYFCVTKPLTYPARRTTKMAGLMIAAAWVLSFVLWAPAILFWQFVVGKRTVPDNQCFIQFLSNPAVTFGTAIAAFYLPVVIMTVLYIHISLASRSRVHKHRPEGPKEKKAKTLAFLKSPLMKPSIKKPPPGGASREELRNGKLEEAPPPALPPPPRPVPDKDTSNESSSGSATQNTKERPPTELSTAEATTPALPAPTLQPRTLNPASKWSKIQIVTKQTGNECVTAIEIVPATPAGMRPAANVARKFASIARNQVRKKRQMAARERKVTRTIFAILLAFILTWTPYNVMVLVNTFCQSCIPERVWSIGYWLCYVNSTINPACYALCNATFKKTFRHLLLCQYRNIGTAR
* = called active by the depositor; ? = inconclusive; / = not tested or not shown; + = active, no number. Rows were chosen to be rich in hits. Some 6.3% of all compounds tested hit in one or more screens of this group.

SMILES	MT1-MMP txn act	M1 ag	M1 antagonist	RORa activator	SF-1 act	M1 agonist conf	M4 agonist ctr
C1=C(CCNc2ncnc3nc[nH]c23)CCCC1	1.4	2.72*	-0.603	25.0	18.1	?	-24.6
CC1(C)NC(=O)N(CC(O)COc2ccccc2C(=O)Nc2ccccc2)C1=O (configuration not stated)	1	5.38*	-2.44	-20.4	3.1	?	-42.4
CCCNc1ncnc2nc[nH]c12	1.1	-0.387	0.0299	-19.2	-2.7	/	/
O=C(OCCN1C(=O)c2ccccc2C1=O)c1cc(S(=O)(=O)N2CCOCC2)ccc1Cl	0.9	3.65*	0.257	-3.9	-20.4	-15.3	-25.4
Cn1nnc2cc(C(=O)N3CCCCCC3)ccc21	1	0.0612	0.889	-3.2	8.4	/	/
Cc1ccccc1S(=O)(=O)Cc1ccc(C(=O)N2CCN(c3cccc(C)c3C)CC2)o1	0.5	9.65*	-0.631	-44.1	-81.7	?	-31.3
COCCCn1c(C(C)C)nc2oc3cc(OC)ccc3c(=O)c2c1=O	1.1	13.3*	1.81	5.6	12.0	-10.1	-23.3
Cc1cccc(-n2c(N)cc(=O)nc2SCC(=O)Nc2ccccc2)c1	/	2.83*	0.169	-15.5	-0.7	-24.1*	-49.7
CCOC(=O)c1ccccc1NC(=O)c1ccc2c(=O)n3c(nc2c1)CCCCC3	1.1	-0.691	-0.638	-6.3	-8.3	/	/
COC(=O)c1ccc(CSc2nnc3c(Cl)cc(Cl)cn23)o1	1.1	-0.351	-0.803	0.2	4.9	/	/
c1ccc2c(c1)CCCN2Cc1nnc2n1CCCCC2	1	+	0.125	4.0	3.0	?	-33.2
COCCN(CCOC)c1ncnc2c1cnn2-c1ccccc1	1.2	-0.668	0.12	26.4	18.6	/	/
Cc1[nH]c2c(C)cccc2c(=O)c1Br	1.2	0.529	-0.575	-9.4	7.0	/	/
Cc1ccc(NC(=O)COC(=O)CCc2c[nH]c(=O)[nH]2)cc1	1	7.3*	-0.0333	-8.3	12.2	26.8	-1.31
Cc1ccccc1N1C(=O)N(c2cccc(C(F)(F)F)c2)C2CS(=O)(=O)CC21 (configuration not stated)	1.1	0.813	-0.048	-1.5	-10.0	/	/
Nc1c(C(=O)Nc2ccccc2)sc2nc(-c3ccco3)ccc12	1.1	2.81*	-0.558	21.2	22.8	?	-56.8
COC(=O)c1ccccc1NC(=O)c1cc(-c2cccc(OC)c2)on1	1	0.544	0.29	-3.6	1.6	/	/
COC(=O)[C@@H]1C[C@H]1[C@@H](NS(=O)(=O)c1ccc(-c2ccccc2)cc1)c1ccccc1	1.2	/	/	/	/	/	/
Cc1ccc(C(=O)/C=C/Nc2ccccn2)cc1	0	0.00712	0.0182	-89.6	-82.8	/	/
CCOC(=O)C1=C(C)N(CCCC(=O)O)C(=O)NC1c1ccccc1OC(=O)c1ccc(I)cc1 (configuration not stated)	1.1	/	/	/	/	/	/
Brc1ccc(NC2=Nc3ccccc3CC2)cc1	1.4	/	/	/	/	/	/
Cc1ccc(-n2c(C)cc(C(=O)CSc3nncs3)c2C)cc1	1.1	1.51	-2.02	29.4	-9.4	/	/
CCN(CC)S(=O)(=O)c1cc(C(=O)Nc2nncs2)c(Cl)cc1Cl	1	0.046	0.383	-18.3	-12.6	/	/
CCc1ccc(CNCc2cccnc2)cc1	1	17.7*	0.0276	10.0	-26.0	-13.7	?
CCOC(=O)c1c(C)oc2c1c(C=NCc1ccccn1)c(O)c1ccccc12	1.4	7.14*	-0.947	3.9	-21.6	28.3	-17.8
SMILES	MT1-MMP txn act	M1 ag	M1 antagonist	RORa activator	SF-1 act	M1 agonist conf	M4 agonist ctr
c1ccc(CCCNc2ncnc3nc[nH]c23)cc1	/	1.73	-0.45	-10.9	-1.3	/	/
CCn1c(CSc2nccn2C)nc2cc(C(=O)O)ccc21	1.1	7.24*	0.218	-0.7	-6.3	10.8	-37.7
CC(C)(C)n1nnnc1C(c1ccccc1F)N1CCN(C2CCCC2)CC1 (configuration not stated)	1	-0.0916	-0.339	-4.1	9.2	/	/
CC1(C)Nc2ccccc2N(CCC(=O)N2CCOCC2)C1=O	1.1	-0.791	0.285	7.1	3.0	/	/
COc1ccc(C(=O)Nc2ccc(Cl)cc2C(=O)NCc2ccco2)cc1OC	1.2	12.7*	-0.101	-1.7	5.7	-14.1	-16.1
Brc1ccc(-c2nc(-c3ccccn3)no2)o1	/	0.211	0.168	-48.9	-41.8	/	/
Cc1ccc(C)c(N2CCN(C(=O)c3cc4ccccn4n3)CC2)c1	1.1	30.8*	-0.769	-13.8	-10.9	55.3	9.96
CCOC(=O)c1c(C)oc2c1c(C=NCC1CCCO1)c(O)c1ccccc12 (configuration not stated)	1.1	2.9*	0.299	14.6	-9.4	-16	6.4
CCC(=O)Nc1ccc(S(=O)(=O)NCc2ccco2)cc1	1.1	/	/	/	/	/	/
Clc1ccc(CCNc2ncnc3nc[nH]c23)cc1	1.2	14.9*	-2.56*	-15.8	-18.9	?	?
CCOC(=O)C1CCN(C(=O)c2cc3c(-c4ccc(OC)c(OC)c4)nn(C)c3s2)CC1	1.1	2.28*	-0.484	0.9	10.5	-22.6	-31.5
CC(=O)N(c1ccccc1)c1c(F)c(F)c(F)c(F)c1F	/	3.92*	0.206	5.6	16.7	-7.18	-0.878
CCN(C(=O)CSc1nc(-c2ccccc2)c(-c2ccccc2)[nH]1)C1CCS(=O)(=O)C1 (configuration not stated)	1	/	/	/	/	/	/
Cc1ccc(N2CCN(C(=O)CN3C(=O)c4ccccc4C3=O)CC2)cc1	1.3	/	/	/	/	/	/
O=C(Nc1ccccc1)c1ccccc1OCC(O)CN1C(=O)c2ccccc2S1(=O)=O (configuration not stated)	1	6.11*	-1.88	1.0	6.9	-19.5	?
CCOC(=O)c1cc2c(=O)n3cccc(C)c3nc2n(C)c1=N	1.1	0.00966	0.709	-7.6	3.5	/	/
Cc1nnc(NC(=O)C2CCCO2)s1 (configuration not stated)	1.1	-0.455	-0.181	-8.7	-11.2	/	/
Cc1ccccc1N(CC(N)=O)S(C)(=O)=O	1.1	0.558	0.0354	-9.4	5.1	/	/
COC(=O)COc1cc(C)cc2oc(=O)c(CC(=O)OC)c(C)c12	1.2	3.11*	0.0423	-8.7	-11.2	?	-33.4
CCOC(=O)CNC(=O)CSc1nnc(-c2ccco2)n1N	1.1	2.27*	1.22	-2.5	-14.4	-27.2*	-88.7*
